Source: article PMC4929832 (Nature, 2016)

Key:
CK1-EPSILON = CK1-EPSILON (Homo sapiens, UniProt P49674); assay: kinase panel; assay type: biochemical
ROS = ROS (Homo sapiens, UniProt P08922); assay: kinase panel; assay type: biochemical
PDGFR-ALPHA = PDGFR-ALPHA (Homo sapiens, UniProt P16234); assay: kinase panel; assay type: biochemical
GRK6 = GRK6 (Homo sapiens, UniProt P43250); assay: kinase panel; assay type: biochemical
RSK2 = RSK2 (Homo sapiens, UniProt P51812); assay: kinase panel; assay type: biochemical
ALK6 = ALK6 (Homo sapiens, UniProt O00238); assay: kinase panel; assay type: biochemical
PDK1 = PDK1 (Homo sapiens, UniProt O15530); assay: kinase panel; assay type: biochemical
AMP-A1B1G1 = AMP-A1B1G1 (Homo sapiens, UniProt Q13131); assay: kinase panel; assay type: biochemical
MARK4 = MARK4 (Homo sapiens, UniProt Q96L34); assay: kinase panel; assay type: biochemical
CLK4 = CLK4 (Homo sapiens, UniProt Q9HAZ1); assay: kinase panel; assay type: biochemical
CSK = CSK (Homo sapiens, UniProt P41240); assay: kinase panel; assay type: biochemical
MET = MET (Homo sapiens, UniProt P08581); assay: kinase panel; assay type: biochemical
PIM2 = PIM2 (Homo sapiens, UniProt Q9P1W9); assay: kinase panel; assay type: biochemical
BRAF = BRAF (Homo sapiens, UniProt P15056); assay: kinase panel; assay type: biochemical
DYRK3 = DYRK3 (Homo sapiens, UniProt O43781); assay: kinase panel; assay type: biochemical
BRK = BRK (Homo sapiens, UniProt Q13882); assay: kinase panel; assay type: biochemical
DYRK4 = DYRK4 (Homo sapiens, UniProt Q9NR20); assay: kinase panel; assay type: biochemical
PKACB = PKACB (Homo sapiens, UniProt P22694); assay: kinase panel; assay type: biochemical
BRSK1 = BRSK1 (Homo sapiens, UniProt Q8TDC3); assay: kinase panel; assay type: biochemical
MSSK1 = MSSK1 (Homo sapiens, UniProt Q9UPE1); assay: kinase panel; assay type: biochemical
BRSK2 = BRSK2 (Homo sapiens, UniProt Q8IWQ3); assay: kinase panel; assay type: biochemical
EPH-A2 = EPH-A2 (Homo sapiens, UniProt P29317); assay: kinase panel; assay type: biochemical
IRR = IRR (Homo sapiens, UniProt P14616); assay: kinase panel; assay type: biochemical
PKC-IOTA = PKC-IOTA (Homo sapiens, UniProt P41743); assay: kinase panel; assay type: biochemical
EPH-A5 = EPH-A5 (Homo sapiens, UniProt P54756); assay: kinase panel; assay type: biochemical
MUSK = MUSK (Homo sapiens, UniProt O15146); assay: kinase panel; assay type: biochemical
PKC-ZETA = PKC-ZETA (Homo sapiens, UniProt Q05513); assay: kinase panel; assay type: biochemical
NEK1 = NEK1 (Homo sapiens, UniProt Q96PY6); assay: kinase panel; assay type: biochemical
CAMK4 = CAMK4 (Homo sapiens, UniProt Q16566); assay: kinase panel; assay type: biochemical
PLK1 = PLK1 (Homo sapiens, UniProt P53350); assay: kinase panel; assay type: biochemical
NEK3 = NEK3 (Homo sapiens, UniProt P51956); assay: kinase panel; assay type: biochemical
PLK3 = PLK3 (Homo sapiens, UniProt Q9H4B4); assay: kinase panel; assay type: biochemical
TNK1 = TNK1 (Homo sapiens, UniProt Q13470); assay: kinase panel; assay type: biochemical
CDK4-CYCLIND = CDK4-CYCLIND (Homo sapiens, UniProt P11802); assay: kinase panel; assay type: biochemical
TSSK1 = TSSK1 (Homo sapiens, UniProt Q9BXA7); assay: kinase panel; assay type: biochemical
CHEK1 = CHEK1 (Homo sapiens, UniProt O14757); assay: kinase panel; assay type: biochemical
FLT-3 = FLT-3 (Homo sapiens, UniProt P36888); assay: kinase panel; assay type: biochemical
ZAP70 = ZAP70 (Homo sapiens, UniProt P43403); assay: kinase panel; assay type: biochemical
Adenosine 2A receptor = Adenosine 2A receptor (Homo sapiens, UniProt P29274); assay: Adenosine 2A receptor binding assay
Dopamine D2 receptor = Dopamine D2 receptor (Homo sapiens, UniProt P14416); assay: Dopamine D2 receptor assay; assay type: binding
Serotonin 5HT2A = Serotonin 5HT2A (Homo sapiens, UniProt P28223); assay: Serotonin 5HT2A calcium flux assay; assay type: cell-based
H3255 cells = assay: Proliferation assay; assay type: cell-based
Summary of the method: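 Cells were maintained in 10% FBS/RPMI with penicillin/streptomycin and plated at 500 cells/well in 10% FBS RPMI. Serially diluted test compound was pin-transferred. Viability was read after 3 days by CellTiter-Glo luminescence and normalized to 0.1% DMSO-treated cells and empty wells. EC50 was obtained by non-linear regression curve fitting.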

Chain of PDK1 (O15530 whole entry): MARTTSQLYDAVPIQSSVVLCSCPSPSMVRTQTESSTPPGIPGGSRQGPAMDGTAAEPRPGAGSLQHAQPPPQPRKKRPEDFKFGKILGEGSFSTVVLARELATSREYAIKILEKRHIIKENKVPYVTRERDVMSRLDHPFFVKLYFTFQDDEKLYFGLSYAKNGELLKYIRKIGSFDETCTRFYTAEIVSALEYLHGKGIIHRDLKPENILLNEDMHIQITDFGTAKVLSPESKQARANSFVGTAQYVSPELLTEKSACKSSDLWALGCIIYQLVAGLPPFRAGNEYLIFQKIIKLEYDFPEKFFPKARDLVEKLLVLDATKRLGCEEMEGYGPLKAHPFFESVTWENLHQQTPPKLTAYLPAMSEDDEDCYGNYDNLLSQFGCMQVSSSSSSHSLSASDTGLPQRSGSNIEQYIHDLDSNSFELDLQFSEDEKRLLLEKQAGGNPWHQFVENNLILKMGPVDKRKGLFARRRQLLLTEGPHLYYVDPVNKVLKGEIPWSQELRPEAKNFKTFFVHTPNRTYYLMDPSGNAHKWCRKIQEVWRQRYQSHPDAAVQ
Chain of PIM2 (Q9P1W9 whole entry): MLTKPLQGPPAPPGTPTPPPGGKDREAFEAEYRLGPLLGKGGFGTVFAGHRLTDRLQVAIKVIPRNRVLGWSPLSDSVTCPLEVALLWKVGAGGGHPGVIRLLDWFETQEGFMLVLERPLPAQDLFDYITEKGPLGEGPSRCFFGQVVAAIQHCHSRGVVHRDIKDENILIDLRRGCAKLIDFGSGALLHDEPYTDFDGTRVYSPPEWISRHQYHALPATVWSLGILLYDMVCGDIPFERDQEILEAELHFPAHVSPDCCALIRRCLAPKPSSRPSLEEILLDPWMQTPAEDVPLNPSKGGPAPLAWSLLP
Chain of PLK3 (Q9H4B4 whole entry): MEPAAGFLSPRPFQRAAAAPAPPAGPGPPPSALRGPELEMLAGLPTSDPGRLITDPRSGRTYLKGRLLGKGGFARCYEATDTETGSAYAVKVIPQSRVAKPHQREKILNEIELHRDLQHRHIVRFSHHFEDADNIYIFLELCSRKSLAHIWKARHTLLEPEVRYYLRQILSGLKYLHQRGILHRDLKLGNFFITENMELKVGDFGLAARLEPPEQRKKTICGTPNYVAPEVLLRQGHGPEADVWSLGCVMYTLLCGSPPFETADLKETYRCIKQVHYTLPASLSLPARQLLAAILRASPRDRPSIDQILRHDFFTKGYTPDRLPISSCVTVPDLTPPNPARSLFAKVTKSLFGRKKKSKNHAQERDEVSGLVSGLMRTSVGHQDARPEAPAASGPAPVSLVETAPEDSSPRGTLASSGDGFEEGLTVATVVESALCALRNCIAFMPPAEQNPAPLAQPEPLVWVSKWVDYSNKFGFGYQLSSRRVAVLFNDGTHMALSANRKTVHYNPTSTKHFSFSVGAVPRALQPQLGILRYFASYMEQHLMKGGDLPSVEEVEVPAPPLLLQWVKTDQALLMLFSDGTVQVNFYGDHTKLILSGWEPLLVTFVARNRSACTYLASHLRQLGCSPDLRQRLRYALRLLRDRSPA
Chain of PDGFR-ALPHA (P16234 24-1089): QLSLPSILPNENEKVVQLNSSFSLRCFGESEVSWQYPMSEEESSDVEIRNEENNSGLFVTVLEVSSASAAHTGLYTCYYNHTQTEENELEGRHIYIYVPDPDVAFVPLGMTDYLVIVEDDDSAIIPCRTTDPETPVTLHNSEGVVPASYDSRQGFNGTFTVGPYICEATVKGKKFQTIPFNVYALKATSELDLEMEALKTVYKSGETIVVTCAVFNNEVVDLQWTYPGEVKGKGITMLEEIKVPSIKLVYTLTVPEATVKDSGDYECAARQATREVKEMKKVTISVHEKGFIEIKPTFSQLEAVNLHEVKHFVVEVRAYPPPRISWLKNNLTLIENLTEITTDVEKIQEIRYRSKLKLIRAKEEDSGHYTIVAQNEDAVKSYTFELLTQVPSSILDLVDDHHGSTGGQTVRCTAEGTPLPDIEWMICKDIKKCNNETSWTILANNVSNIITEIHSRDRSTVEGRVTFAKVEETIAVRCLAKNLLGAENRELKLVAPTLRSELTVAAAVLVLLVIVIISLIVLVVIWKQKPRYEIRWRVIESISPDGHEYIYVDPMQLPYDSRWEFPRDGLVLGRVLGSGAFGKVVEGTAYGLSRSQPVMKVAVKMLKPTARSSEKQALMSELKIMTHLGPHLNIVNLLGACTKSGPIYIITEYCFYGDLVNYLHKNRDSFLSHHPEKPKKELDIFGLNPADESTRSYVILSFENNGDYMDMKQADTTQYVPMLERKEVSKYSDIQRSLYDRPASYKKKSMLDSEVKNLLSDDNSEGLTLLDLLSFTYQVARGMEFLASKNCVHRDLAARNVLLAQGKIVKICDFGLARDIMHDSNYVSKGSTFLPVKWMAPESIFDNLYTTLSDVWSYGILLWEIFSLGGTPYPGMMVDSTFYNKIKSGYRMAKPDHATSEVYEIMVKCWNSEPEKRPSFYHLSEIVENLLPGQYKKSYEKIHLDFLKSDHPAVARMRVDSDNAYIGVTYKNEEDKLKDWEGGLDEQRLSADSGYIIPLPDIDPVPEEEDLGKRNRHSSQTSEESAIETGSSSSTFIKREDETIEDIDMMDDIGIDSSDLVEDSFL
Chain of TNK1 (Q13470 whole entry): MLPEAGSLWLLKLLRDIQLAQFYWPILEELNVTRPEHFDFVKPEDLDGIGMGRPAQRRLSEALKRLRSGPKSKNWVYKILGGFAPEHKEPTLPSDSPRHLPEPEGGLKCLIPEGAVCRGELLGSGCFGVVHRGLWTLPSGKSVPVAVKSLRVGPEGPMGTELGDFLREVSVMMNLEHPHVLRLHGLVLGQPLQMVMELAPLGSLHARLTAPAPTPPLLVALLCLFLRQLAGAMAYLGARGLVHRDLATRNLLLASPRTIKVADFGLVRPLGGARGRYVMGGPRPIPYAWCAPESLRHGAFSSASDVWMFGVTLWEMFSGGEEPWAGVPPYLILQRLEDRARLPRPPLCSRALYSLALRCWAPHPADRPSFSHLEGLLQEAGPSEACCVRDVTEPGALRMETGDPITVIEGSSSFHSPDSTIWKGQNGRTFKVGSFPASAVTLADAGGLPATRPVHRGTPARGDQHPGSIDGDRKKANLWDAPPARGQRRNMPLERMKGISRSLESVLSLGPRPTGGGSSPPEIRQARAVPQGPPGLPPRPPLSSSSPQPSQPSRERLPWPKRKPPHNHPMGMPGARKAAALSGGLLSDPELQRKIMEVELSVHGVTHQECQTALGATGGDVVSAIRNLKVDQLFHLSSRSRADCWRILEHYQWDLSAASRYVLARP
Chain of CDK4-CYCLIND (P11802 whole entry): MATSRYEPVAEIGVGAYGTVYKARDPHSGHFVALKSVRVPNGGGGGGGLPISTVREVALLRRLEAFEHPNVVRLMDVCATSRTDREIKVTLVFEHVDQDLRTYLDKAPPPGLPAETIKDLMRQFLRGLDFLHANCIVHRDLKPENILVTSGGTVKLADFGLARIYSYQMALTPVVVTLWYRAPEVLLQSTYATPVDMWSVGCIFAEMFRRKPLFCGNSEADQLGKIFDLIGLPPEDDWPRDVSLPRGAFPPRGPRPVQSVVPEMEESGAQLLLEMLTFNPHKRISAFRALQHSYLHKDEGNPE
Chain of CDK4-CYCLIND (P24385 whole entry partner): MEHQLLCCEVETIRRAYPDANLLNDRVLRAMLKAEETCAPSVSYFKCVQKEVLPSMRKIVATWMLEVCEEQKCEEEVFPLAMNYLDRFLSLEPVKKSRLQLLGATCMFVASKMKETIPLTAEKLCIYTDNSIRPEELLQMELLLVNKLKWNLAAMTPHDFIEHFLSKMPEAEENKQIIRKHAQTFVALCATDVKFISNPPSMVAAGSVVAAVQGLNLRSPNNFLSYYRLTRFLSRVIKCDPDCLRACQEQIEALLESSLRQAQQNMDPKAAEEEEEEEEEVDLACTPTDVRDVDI
Chain of PKC-ZETA (Q05513 whole entry): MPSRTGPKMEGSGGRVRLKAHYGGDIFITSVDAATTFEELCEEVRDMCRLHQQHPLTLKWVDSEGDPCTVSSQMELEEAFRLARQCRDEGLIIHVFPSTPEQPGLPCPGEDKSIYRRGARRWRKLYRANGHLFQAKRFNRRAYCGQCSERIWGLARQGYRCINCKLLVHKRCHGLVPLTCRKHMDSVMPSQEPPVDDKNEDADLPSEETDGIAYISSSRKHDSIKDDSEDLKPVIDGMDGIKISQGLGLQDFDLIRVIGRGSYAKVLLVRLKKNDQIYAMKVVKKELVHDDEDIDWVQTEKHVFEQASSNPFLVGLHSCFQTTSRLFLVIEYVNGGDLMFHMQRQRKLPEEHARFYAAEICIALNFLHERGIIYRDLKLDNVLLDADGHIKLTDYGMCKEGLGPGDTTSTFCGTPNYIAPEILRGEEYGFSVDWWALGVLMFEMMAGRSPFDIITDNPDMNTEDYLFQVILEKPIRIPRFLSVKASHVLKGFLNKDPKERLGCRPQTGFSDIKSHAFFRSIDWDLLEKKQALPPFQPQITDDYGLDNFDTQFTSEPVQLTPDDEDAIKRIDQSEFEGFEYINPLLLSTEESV
Chain of DYRK4 (Q9NR20 whole entry): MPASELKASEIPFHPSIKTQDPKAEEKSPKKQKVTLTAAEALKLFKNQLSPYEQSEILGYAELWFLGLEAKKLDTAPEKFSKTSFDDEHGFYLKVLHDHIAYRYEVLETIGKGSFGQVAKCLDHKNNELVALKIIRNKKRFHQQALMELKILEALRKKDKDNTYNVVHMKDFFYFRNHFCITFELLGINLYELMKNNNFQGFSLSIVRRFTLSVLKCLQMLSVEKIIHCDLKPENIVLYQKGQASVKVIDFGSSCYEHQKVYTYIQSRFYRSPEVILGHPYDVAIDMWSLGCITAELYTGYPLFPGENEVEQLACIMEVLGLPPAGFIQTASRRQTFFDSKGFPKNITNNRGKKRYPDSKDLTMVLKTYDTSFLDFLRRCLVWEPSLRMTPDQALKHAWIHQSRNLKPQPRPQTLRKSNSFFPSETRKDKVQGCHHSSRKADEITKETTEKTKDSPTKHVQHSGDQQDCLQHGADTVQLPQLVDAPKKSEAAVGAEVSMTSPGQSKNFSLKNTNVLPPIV

With `O=C(Nc1nccs1)C(c1cc(F)ccc1O)N1Cc2ccccc2C1=O` (stereo not shown) [EAI045, 2-(5-fluoro-2-hydroxyphenyl)-2-(1-oxo-2,3-dihydro-1H-isoindol-2-yl)-N-(1,3-thiazol-2-yl)acetamide] the inhibition at 1 µM (CK1-EPSILON) was 0%, the inhibition at 1 µM (ROS) was 1% and the inhibition at 1 µM (PDGFR-ALPHA) was 0%. The inhibition at 1 µM (GRK6) was 0%, the inhibition at 1 µM (RSK2) was 0% and the inhibition at 1 µM (ALK6) was 0%. It also gave an inhibition at 1 µM (PDK1) of 0%, an inhibition at 1 µM (AMP-A1B1G1) of 1% and an inhibition at 1 µM (MARK4) of 0%. For the same compound, the inhibition at 1 µM (CLK4) was 0%, the inhibition at 1 µM (CSK) was 0% and the inhibition at 1 µM (MET) was 0%. For the same compound, the inhibition at 1 µM (PIM2) was 2%, the inhibition at 1 µM (BRAF) was 0% and the inhibition at 1 µM (DYRK3) was 2%. It also gave an inhibition at 1 µM (BRK) of 0%, an inhibition at 1 µM (DYRK4) of 1% and an inhibition at 1 µM (PKACB) of 0%. The inhibition at 1 µM (BRSK1) was 0%, the inhibition at 1 µM (MSSK1) was 0% and the inhibition at 1 µM (BRSK2) was 0%. For the same compound, the inhibition at 1 µM (EPH-A2) was 7%, the inhibition at 1 µM (IRR) was 0% and the inhibition at 1 µM (PKC-IOTA) was 0%. It also gave an inhibition at 1 µM (EPH-A5) of 4%, an inhibition at 1 µM (MUSK) of 0% and an inhibition at 1 µM (PKC-ZETA) of 0%. The inhibition at 1 µM (NEK1) was 0%, the inhibition at 1 µM (CAMK4) was 1% and the inhibition at 1 µM (PLK1) was 7%. The inhibition at 1 µM (NEK3) was 0%, the inhibition at 1 µM (PLK3) was 5% and the inhibition at 1 µM (TNK1) was 0%. For the same compound, the inhibition at 1 µM (CDK4-CYCLIND) was 0%, the inhibition at 1 µM (TSSK1) was 2% and the inhibition at 1 µM (CHEK1) was 0%. The inhibition at 1 µM (FLT-3) was 0%, the inhibition at 1 µM (ZAP70) was 1% and the IC50 (Adenosine 2A receptor) was over 30 µM. For the same compound, the IC50 (Dopamine D2 receptor) was over 30 µM, the IC50 (Serotonin 5HT2A) was over 30 µM and the anti-proliferative effect (H3255 cells; H3255, concentrations as high as 10 μM) was “no anti-proliferative effect”. For the same compound, the EC50 (H3255 cells; Homo sapiens, NCI-H3255, 72 h, read-out: EC50 Proliferation) was over 10 µM.
